Measurements as given in ChEMBL document CHEMBL4014306, “Pyrazolopyrimidines as Potent Stimulators for Transient Receptor Potential Canonical 3/6/7 Channels” (J Med Chem, 2017).
The source made the active and inactive calls. No cut-off for these calls is given here.

Legend:
Format in all cases: cell-based
[1] = molecular target: T1, Short transient receptor potential channel 4 (Mus musculus, UniProt Q9QUQ5); assay: Antagonist activity at mouse TRPC4beta expressed in HEK293 cells co-expressing MOR decrease in DAMGO-evoked intracellular calcium level by Fluo-8-AM dye-based fluorescence assay
T1 sequence (Q9QUQ5 whole entry): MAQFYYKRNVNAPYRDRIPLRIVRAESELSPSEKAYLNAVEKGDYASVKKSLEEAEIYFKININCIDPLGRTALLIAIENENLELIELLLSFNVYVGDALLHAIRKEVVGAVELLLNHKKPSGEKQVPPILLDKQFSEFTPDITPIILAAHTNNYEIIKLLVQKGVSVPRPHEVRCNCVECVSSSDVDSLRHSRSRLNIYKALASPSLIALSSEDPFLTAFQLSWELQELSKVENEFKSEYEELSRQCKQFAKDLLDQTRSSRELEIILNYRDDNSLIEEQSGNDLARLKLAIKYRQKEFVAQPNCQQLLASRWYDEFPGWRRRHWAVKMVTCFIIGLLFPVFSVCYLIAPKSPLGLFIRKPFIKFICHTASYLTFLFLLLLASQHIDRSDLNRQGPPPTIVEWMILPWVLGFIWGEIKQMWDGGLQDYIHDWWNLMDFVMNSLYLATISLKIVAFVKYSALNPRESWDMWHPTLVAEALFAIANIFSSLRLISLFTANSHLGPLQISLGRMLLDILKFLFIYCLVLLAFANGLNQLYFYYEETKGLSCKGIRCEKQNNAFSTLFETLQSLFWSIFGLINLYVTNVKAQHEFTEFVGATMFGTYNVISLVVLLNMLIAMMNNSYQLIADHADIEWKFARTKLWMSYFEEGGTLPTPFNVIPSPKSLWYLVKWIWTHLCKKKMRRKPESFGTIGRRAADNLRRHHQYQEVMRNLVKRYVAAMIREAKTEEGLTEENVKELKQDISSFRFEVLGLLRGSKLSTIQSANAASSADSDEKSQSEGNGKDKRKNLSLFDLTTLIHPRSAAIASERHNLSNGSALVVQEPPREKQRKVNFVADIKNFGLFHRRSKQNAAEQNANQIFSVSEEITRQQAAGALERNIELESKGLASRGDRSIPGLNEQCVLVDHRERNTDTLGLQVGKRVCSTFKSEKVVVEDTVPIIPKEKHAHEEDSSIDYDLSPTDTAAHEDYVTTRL
Summary of the method: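 MOR/TRPC4β HEK293 cells loaded with Ca2+ dye. Compound given before 1 μM DAMGO. IC50 estimated from one experiment in triplicate.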

[2] = molecular target: T2, Short transient receptor potential channel 3 (Homo sapiens, UniProt Q13507); assay: Agonist activity at human TRPC3 expressed in HEK293 cells assessed as induction of membrane depolarization measured for 2.5 mins in presence of 0.5 mM Ca2+ by FLIPR membrane potential dye-based fluorescence assay
T2 sequence (Q13507 whole entry): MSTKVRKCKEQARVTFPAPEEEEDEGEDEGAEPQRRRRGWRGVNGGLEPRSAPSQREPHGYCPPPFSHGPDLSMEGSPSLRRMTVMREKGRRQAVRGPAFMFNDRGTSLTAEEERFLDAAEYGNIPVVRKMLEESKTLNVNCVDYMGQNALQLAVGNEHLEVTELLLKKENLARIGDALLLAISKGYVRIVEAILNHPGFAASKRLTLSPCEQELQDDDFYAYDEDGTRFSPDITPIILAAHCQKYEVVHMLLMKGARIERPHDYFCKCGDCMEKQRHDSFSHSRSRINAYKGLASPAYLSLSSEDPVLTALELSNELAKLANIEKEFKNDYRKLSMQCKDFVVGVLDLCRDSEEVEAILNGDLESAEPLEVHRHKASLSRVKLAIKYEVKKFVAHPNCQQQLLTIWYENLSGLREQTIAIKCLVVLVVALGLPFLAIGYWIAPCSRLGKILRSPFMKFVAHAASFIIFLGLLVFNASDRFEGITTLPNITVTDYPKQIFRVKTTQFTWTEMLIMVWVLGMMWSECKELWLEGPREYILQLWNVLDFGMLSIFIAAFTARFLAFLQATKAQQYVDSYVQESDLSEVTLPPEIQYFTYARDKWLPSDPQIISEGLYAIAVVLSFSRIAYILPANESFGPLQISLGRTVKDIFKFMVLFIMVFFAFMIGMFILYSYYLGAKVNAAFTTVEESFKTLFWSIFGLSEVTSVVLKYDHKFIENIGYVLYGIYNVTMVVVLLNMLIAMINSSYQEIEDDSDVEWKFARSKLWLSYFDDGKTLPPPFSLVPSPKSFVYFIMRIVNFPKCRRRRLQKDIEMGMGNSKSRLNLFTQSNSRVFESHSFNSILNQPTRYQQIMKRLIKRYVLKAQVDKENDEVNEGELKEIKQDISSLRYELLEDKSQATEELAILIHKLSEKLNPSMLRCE
Summary of the method: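 HEK293 cells stably expressing human TRPC3, run on a FlexStation at 32 °C. Loaded with FMP dye, or Fluo-type Ca2+ dye with 2 mM probenecid. Extracellular NaCl/HEPES saline, pH 7.4, with 2 mM Ca2+ (standard) or 0.5 mM Ca2+. Read as F/F0. In 0.5 mM Ca2+, FMP EC50 from a Hill fit, n = 6.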

[3] = molecular target: Transient receptor potential cation channel subfamily A member 1 (Homo sapiens) (UniProt O75762); assay: Agonist activity at human TRPA1 expressed in HEK293 cells assessed as increase in intracellular calcium level at 33 uM measured for 2.5 mins by Fluo-8-AM dye based fluorescence assay
Sequence of Transient receptor potential cation channel subfamily A member 1 (Homo sapiens) (O75762 whole entry): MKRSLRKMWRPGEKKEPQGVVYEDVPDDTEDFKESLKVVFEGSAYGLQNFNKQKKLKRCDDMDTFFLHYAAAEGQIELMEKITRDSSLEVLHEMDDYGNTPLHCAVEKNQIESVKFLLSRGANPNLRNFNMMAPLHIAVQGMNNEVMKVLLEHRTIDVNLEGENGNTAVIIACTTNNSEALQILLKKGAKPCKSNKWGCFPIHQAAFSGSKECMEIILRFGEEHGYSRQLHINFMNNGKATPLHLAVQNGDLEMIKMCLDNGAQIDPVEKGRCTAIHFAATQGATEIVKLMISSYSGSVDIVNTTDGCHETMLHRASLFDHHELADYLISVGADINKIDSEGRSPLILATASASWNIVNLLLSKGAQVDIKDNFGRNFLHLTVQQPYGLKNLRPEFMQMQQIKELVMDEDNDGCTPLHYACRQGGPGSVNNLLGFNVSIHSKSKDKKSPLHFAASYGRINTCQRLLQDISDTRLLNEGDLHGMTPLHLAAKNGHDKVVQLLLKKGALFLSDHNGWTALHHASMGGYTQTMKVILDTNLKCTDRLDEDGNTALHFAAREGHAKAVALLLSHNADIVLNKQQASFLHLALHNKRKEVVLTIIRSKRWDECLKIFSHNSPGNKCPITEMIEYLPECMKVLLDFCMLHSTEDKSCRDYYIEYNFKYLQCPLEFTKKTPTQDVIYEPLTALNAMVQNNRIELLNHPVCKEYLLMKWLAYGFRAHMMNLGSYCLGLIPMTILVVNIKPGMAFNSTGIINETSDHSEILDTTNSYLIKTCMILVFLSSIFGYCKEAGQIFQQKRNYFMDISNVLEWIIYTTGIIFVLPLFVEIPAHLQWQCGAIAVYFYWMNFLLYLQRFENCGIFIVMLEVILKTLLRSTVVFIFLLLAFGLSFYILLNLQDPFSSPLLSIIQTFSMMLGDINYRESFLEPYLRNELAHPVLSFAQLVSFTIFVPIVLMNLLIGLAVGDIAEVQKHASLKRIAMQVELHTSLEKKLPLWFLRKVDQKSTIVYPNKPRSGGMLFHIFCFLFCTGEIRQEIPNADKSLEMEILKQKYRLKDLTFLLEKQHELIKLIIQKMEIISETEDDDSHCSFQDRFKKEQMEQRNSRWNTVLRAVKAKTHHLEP

[4] = molecular target: Transient receptor potential cation channel subfamily V member 4 (Homo sapiens) (UniProt Q9HBA0); assay: Agonist activity at human TRPV4 expressed in HEK293 cells assessed as increase in intracellular calcium level at 33 uM measured for 2.5 mins by Fluo-8-AM dye based fluorescence assay
Sequence of Transient receptor potential cation channel subfamily V member 4 (Homo sapiens) (Q9HBA0 whole entry): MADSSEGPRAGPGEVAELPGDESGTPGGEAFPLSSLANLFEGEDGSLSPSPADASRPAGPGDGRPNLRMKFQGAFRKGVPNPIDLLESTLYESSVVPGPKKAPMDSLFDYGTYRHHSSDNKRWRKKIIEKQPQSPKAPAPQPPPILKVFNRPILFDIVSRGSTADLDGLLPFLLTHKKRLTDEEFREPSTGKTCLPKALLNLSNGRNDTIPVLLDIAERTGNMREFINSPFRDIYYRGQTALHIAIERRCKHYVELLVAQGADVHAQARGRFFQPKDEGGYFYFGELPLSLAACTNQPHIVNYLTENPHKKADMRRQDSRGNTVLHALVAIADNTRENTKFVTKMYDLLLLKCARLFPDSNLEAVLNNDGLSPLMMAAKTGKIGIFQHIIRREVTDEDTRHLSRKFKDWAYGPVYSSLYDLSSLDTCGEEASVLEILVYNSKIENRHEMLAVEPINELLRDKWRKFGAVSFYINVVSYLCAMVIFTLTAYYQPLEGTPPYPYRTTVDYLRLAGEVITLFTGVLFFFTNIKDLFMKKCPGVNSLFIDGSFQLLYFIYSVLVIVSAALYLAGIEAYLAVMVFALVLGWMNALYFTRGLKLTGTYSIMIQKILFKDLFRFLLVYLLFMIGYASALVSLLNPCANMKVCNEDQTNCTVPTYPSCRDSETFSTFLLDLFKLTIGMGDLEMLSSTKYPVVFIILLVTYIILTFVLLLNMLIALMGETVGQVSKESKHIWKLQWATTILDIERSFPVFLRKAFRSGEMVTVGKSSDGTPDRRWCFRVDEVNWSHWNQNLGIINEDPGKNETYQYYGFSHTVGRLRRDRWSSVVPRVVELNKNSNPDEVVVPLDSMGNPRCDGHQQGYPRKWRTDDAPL

IC50 [1]	EC50 [2] [nM]	Activity [3]	Activity [4]	Compound
Not Active		inactive	inactive	CCOC(=O)N1CCC(c2cc(O)n3nc(C)c(-c4ccc(C(F)(F)F)cc4)c3n2)CC1
Not Active	138	inactive	inactive	Cc1nn2c(O)cc(C3CCN(C(=O)OCc4ccccc4)CC3)nc2c1-c1ccc(Cl)cc1
Not Active	236	inactive	inactive	Cc1nn2c(O)cc(C3CCN(C(=O)OCc4ccccc4)CC3)nc2c1-c1ccc(F)cc1

Compound	IC50 [1]	EC50 [2] [nM]	Activity [3]	Activity [4]
CCOC(=O)N1CCC(c2cc(O)n3nc(C)c(-c4ccc(F)cc4)c3n2)CC1	Not Active	450	inactive	inactive
